From ChEMBL document CHEMBL4813968, “Synthesis and evaluation of 3'-fluorinated 7-deazapurine nucleosides as antikinetoplastid agents” (Eur J Med Chem, 2021)

Assays:
[1] = tested on: Trypanosoma cruzi; test: Antitrypanosomal activity against Trypanosoma cruzi Tulahuen CL2 infected in human MRC5 cells assessed as inhibition of parasite growth incubated for 7 days by chlorophenol red-fl-D-galactopyranoside based spectrophotometric analysis; assay type: functional, organism-based; conditions: Tulahuen CL2, MRC5, 168 h
Method in brief: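 T. cruzi Tulahuen CL2 β-galactosidase strain was maintained on MRC-5_SV2 cells. Wells held 4×10³ cells plus 4×10⁴ parasites with a 10-point 4-fold compound series, final DMSO <1%. After 7 days at 37 °C, 5% CO₂, substrate was added and absorbance read at 540 nm after 4 h at 37 °C. IC₅₀ was taken from % reduction versus infected and uninfected controls.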

[2] = Selectivity index, ratio of EC50 for cytotoxicity against human MRC5 cells to EC50 for antitrypanosomal activity against Trypanosoma cruzi Tulahuen CL2 infected in human MRC5 cells; assay type: toxicity, cell-based; conditions: read-out: Ratio EC50
Method in brief: (§1)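 Selectivity index is the MRC-5 EC₅₀ divided by the parasite EC₅₀.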

[3] = tested on: Leishmania infantum; test: Antileishmanial activity against Leishmania infantum MHOM/MA(BE)/67 infected in mouse primary peritoneal macrophages treated 2 hrs post-infection and incubated for 5 days by Giemsa staining based microscopic analysis; assay type: functional, organism-based; conditions: MHOM/MA(BE)/67, Peritoneal macrophage
Method in brief: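 Peritoneal macrophages from mice, harvested 2 days after 2% potato starch stimulation, infected after 48 h with L. infantum in supplemented RPMI-1640 with 5% FCS. Compounds were added 2 h post-infection as a 10-point 4-fold dilution series, final DMSO <1%, and incubated 5 days at 37 °C, 5% CO₂. Amastigotes per macrophage were counted after 10% Giemsa staining, and IC₅₀ was taken from % reduction versus untreated-infected controls.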

[4] = tested on: Trypanosoma brucei brucei; test: Antitrypanosomal activity against Trypanosoma brucei brucei assessed as parasite growth inhibition; assay type: functional, organism-based
[5] = Selectivity index, ratio of EC50 for cytotoxicity against mouse primary macrophage to EC50 for antileishmanial activity against Leishmania infantum MHOM/MA(BE)/67 infected in mouse primary peritoneal macrophages; assay type: toxicity; conditions: read-out: Ratio EC50
[6] = tested on: MRC5; test: Cytotoxicity against human MRC5 cells assessed as reduction in cell viability after 3 days by resazurin dye based fluorimetric analysis; conditions: MRC5, 72 h
Method in brief: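 MRC-5_SV2 cells, 1.5×10⁵ cells/mL in MEM with Earl's salts, L-glutamine, NaHCO₃ and 5% inactivated FCS, were exposed 3 days at 37 °C, 5% CO₂ to a 10-point 4-fold dilution series, final DMSO <1%. Resazurin was added for 4 h, fluorescence read at ex 550/em 590 nm, and IC₅₀ derived versus untreated and medium controls.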

[7] = tested on: Macrophage; test: Cytotoxicity against mouse primary macrophage cells assessed as reduction in cell viability; assay type: cell-based
Method in brief: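 Macrophage toxicity was scored microscopically within the L. infantum assays, using cell detachment, lysis and granulation. At least 500 cells over adjacent fields were scored semi-quantitatively, and CC₅₀ was taken from % reduction in normal cells versus untreated controls.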

[8] = tested on: Trypanosoma brucei rhodesiense; test: Antitrypanosomal activity against Trypanosoma brucei rhodesiense assessed as parasite growth inhibition; assay type: functional, organism-based
[9] = Selectivity index, ratio of EC50 for human MRC5 cells to EC50 for antitrypanosomal activity against Trypanosoma brucei brucei; assay type: toxicity; conditions: read-out: Ratio EC50; method in brief: as §1
[10] = Selectivity index, ratio of EC50 for human MRC5 cells to EC50 for antitrypanosomal activity against Trypanosoma brucei rhodesiense; assay type: toxicity; conditions: read-out: Ratio EC50; method in brief: as §1

SMILES	EC50 [1]	selectivity ratio [2]	EC50 [3]	EC50 [4]	selectivity ratio [5]	EC50 [6]	EC50 [7]	EC50 [8]	selectivity ratio [9]	selectivity ratio [10]
Nc1nc2c(ncn2[C@@H]2O[C@H](CO)[C@@H](F)[C@H]2O)c(=O)[nH]1	34.6 µM	1	46.9 µM	42 µM	> 1	42 µM	> 64 µM	> 64 µM	–	–
Nc1ncnc2c1ccn2[C@@H]1O[C@H](CO)[C@@H](F)[C@H]1O	9.09 µM	> 7	23.4 µM	22.2 µM	> 2	> 64 µM	> 64 µM	1.47 µM	> 2	> 44
Nc1ncnc2c1c(I)cn2[C@@H]1O[C@H](CO)[C@@H](F)[C@H]1O	0.039 µM	170	2.33 µM	0.032 µM	9	6.65 µM	22 µM	0.0077 µM	201	826
OC[C@H]1O[C@@H](n2cc(Br)c3c(O)ncnc32)[C@H](O)[C@H]1F	> 64 µM	–	> 64 µM	16 µM	–	> 64 µM	> 64 µM	1.57 µM	> 4	> 41
Nc1ncnc2c1c(Cl)cn2[C@@H]1O[C@H](CO)[C@@H](F)[C@H]1O	0.071 µM	194	0.09 µM	0.13 µM	1	13.8 µM	0.13 µM	0.031 µM	108	448
O=c1[nH]cnc2c1c(F)cn2[C@@H]1O[C@H](CO)[C@@H](F)[C@H]1O	> 64 µM	–	> 64 µM	> 64 µM	–	> 64 µM	> 64 µM	> 64 µM	–	–
COc1ncnc2c1c(Br)cn2[C@@H]1O[C@H](CO)[C@@H](F)[C@H]1O	> 64 µM	–	> 64 µM	8.64 µM	–	> 64 µM	> 64 µM	51.6 µM	7	1
Cc1cn([C@@H]2O[C@H](CO)[C@@H](F)[C@H]2O)c2ncnc(N)c12	13.1 µM	> 5	38.4 µM	0.96 µM	> 2	> 64 µM	> 64 µM	0.21 µM	> 67	> 312
COc1nc(N)nc2c1ccn2[C@@H]1O[C@H](CO)[C@@H](F)[C@H]1O	> 64 µM	–	> 64 µM	> 64 µM	–	> 64 µM	> 64 µM	> 64 µM	–	–
Nc1ncnc2c1ccn2[C@@H]1O[C@H](CO)[C@H](F)[C@H]1O	> 64 µM	–	> 64 µM	0.04 µM	–	> 64 µM	> 64 µM	0.0063 µM	> 1590	> 10100
CCc1cn([C@@H]2O[C@H](CO)[C@@H](F)[C@H]2O)c2ncnc(N)c12	> 64 µM	< 1	> 64 µM	20.5 µM	–	40.3 µM	> 64 µM	21.3 µM	2	2
Nc1ncnc2c1c(Br)cn2[C@@H]1O[C@H](CO)[C@@H](F)[C@H]1O	0.041 µM	779	0.37 µM	0.031 µM	3	32 µM	1.02 µM	0.028 µM	–	1150
N#Cc1cn([C@@H]2O[C@H](CO)[C@@H](F)[C@H]2O)c2ncnc(N)c12	9.66 µM	< 1	2.03 µM	10.5 µM	< 1	1.32 µM	2 µM	0.38 µM	–	3
Nc1ncnc2c1c(C(F)(F)F)cn2[C@@H]1O[C@H](CO)[C@@H](F)[C@H]1O	3.17 µM	–	27.3 µM	2.02 µM	1	7.01 µM	32 µM	2.06 µM	3	3
NC(=O)c1cn([C@@H]2O[C@H](CO)[C@@H](F)[C@H]2O)c2ncnc(N)c12	7.1 µM	< 1	32.5 µM	2.34 µM	1	2.38 µM	32 µM	0.12 µM	1	20
COc1ncnc2c1ncn2[C@@H]1O[C@H](CO)[C@@H](F)[C@H]1O	30.1 µM	> 2	> 64 µM	33.5 µM	–	> 64 µM	> 64 µM	35.2 µM	2	2
COc1nc(N)nc2c1c(Br)cn2[C@@H]1O[C@H](CO)[C@@H](F)[C@H]1O	> 64 µM	–	> 64 µM	> 64 µM	–	> 64 µM	> 64 µM	> 64 µM	–	–
O=c1[nH]cnc2c1c(Cl)cn2[C@@H]1O[C@H](CO)[C@@H](F)[C@H]1O	> 64 µM	–	> 64 µM	> 64 µM	–	> 64 µM	> 64 µM	> 64 µM	–	–
O=c1[nH]cnc2c1c(I)cn2[C@@H]1O[C@H](CO)[C@@H](F)[C@H]1O	> 64 µM	–	> 64 µM	> 64 µM	–	> 64 µM	> 64 µM	> 64 µM	–	–
O=c1[nH]cnc2c1ncn2[C@@H]1O[C@H](CO)[C@@H](F)[C@H]1O	4.28 µM	> 15	> 64 µM	> 64 µM	–	> 64 µM	> 64 µM	> 64 µM	–	–
Nc1ncnc2c1c(F)cn2[C@@H]1O[C@H](CO)[C@@H](F)[C@H]1O	0.25 µM	22	1.75 µM	0.47 µM	–	5.49 µM	2 µM	0.16 µM	9	27
Nc1nc(N)c2ncn([C@@H]3O[C@H](CO)[C@@H](F)[C@H]3O)c2n1	> 64 µM	–	> 64 µM	> 64 µM	–	> 64 µM	> 64 µM	> 64 µM	–	–
O=c1[nH]cnc2c1c(Br)cn2[C@@H]1O[C@H](CO)[C@@H](F)[C@H]1O	> 64 µM	–	> 64 µM	> 64 µM	–	> 64 µM	> 64 µM	> 64 µM	–	–
Nc1nc2c(ccn2[C@@H]2O[C@H](CO)[C@@H](F)[C@H]2O)c(=O)[nH]1	> 64 µM	–	> 64 µM	> 64 µM	–	> 64 µM	> 64 µM	> 64 µM	–	–
O=c1[nH]cnc2c1ccn2[C@@H]1O[C@H](CO)[C@@H](F)[C@H]1O	> 64 µM	–	> 64 µM	> 64 µM	–	> 64 µM	> 64 µM	> 64 µM	–	–
O=c1[nH]cnc2c1c(-c1ccccc1)cn2[C@@H]1O[C@H](CO)[C@@H](F)[C@H]1O	> 64 µM	–	> 64 µM	> 64 µM	–	> 64 µM	> 64 µM	> 64 µM	–	–
Nc1ncnc2c1ncn2[C@@H]1O[C@H](CO)[C@@H](F)[C@H]1O	0.55 µM	9	27.5 µM	0.032 µM	> 2	4.92 µM	> 32 µM	0.017 µM	154	296
O=C(Cn1ccnc1[N+](=O)[O-])NCc1ccccc1 [BENZNIDAZOLE]	2.02 µM	–	–	–	–	–	–	–	–	–
CCCCCCCCCCCCCCCCOP(=O)([O-])OCC[N+](C)(C)C [MILTEFOSINE]	–	–	7.47 µM	–	–	–	–	–	–	–
Cc1ccc(C(=O)Nc2ccc(S(=O)(=O)O)c3cc(S(=O)(=O)O)cc(S(=O)(=O)O)c23)cc1NC(=O)c1cccc(NC(=O)Nc2cccc(C(=O)Nc3cc(C(=O)Nc4ccc(S(=O)(=O)O)c5cc(S(=O)(=O)O)cc(S(=O)(=O)O)c45)ccc3C)c2)c1 [SURAMIN]	–	–	–	0.03 µM	–	–	–	–	–	–
